According to ChEMBL document CHEMBL4330168, “Monomeric and Dimeric Cytotoxic Guaianolide-Type Sesquiterpenoids from the Aerial Parts of Chrysanthemum indicum” (J Nat Prod, 2019):

Tests used:
Assay type in all cases: functional, cell-based
HONE1 cell line = test: Cytotoxicity against human HONE1 cells after 48 hrs by MTT assay; conditions: HONE1, 48 h
Procedure, shortened: (§1)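 Growth inhibition in nasopharyngeal carcinoma lines (CNE1, CNE2, HONE-1, SUNE-1) and HT-29 colon cells. IC50 values are the mean ± SD of three experiments, with cisplatin as positive control.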

CNE-2 = test: Cytotoxicity against human CNE2 cells after 48 hrs by MTT assay; conditions: CNE-2, 48 h; procedure, shortened: as §1
CNE = test: Cytotoxicity against human CNE1 cells after 48 hrs by MTT assay; procedure, shortened: as §1
HT-29 = test: Cytotoxicity against human HT-29 cells after 48 hrs by MTT assay; conditions: HT-29, 48 h; procedure, shortened: as §1
SUNE1 = test: Cytotoxicity against human SUNE1 cells after 48 hrs by MTT assay; conditions: SUNE1, 48 h; procedure, shortened: as §1

Question: For `CC1=CC[C@@H]2[C@H]1[C@H]1OC(=O)[C@H](C)[C@@H]1[C@@H](O)C[C@@]2(C)O`, which IC50 (HONE1 cell line) is on record?
Answer: > 10 µM

Question: And the IC50 (CNE-2)?
Answer: > 10 µM

Question: And the IC50 (CNE)?
Answer: > 10 µM

Question: And the IC50 (HT-29)?
Answer: > 10 µM

Question: And the IC50 (SUNE1)?
Answer: > 10 µM

Question: `C=C1C(=O)O[C@H]2[C@H]1[C@@H](O)C[C@@](C)(O)[C@]13C=C[C@](C)([C@H]21)[C@]1(C3)C(=O)O[C@@H]2[C@H]3C(C)=CC[C@H]3[C@](C)(O)C[C@H](OC(=O)/C(C)=C\C)[C@H]21` was tested. Which IC50 (HONE1 cell line) did it give?
Answer: > 10 µM

Question: And the IC50 (CNE-2)?
Answer: > 10 µM

Question: And the IC50 (CNE)?
Answer: > 10 µM

Question: What about the IC50 (HT-29) of the same compound?
Answer: > 10 µM

Question: What about the IC50 (SUNE1) of the same compound?
Answer: > 10 µM

Question: With `C/C=C(\C)C(=O)O[C@H]1C[C@@](C)(O)[C@@H]2CC(=O)C(C)=C2[C@H]2OC(=O)[C@@H](C)[C@H]12` as the compound, how does the IC50 (HONE1 cell line) read?
Answer: > 10 µM

Question: And the IC50 (CNE-2)?
Answer: > 10 µM

Question: And the IC50 (CNE)?
Answer: > 10 µM

Question: What about the IC50 (HT-29) of the same compound?
Answer: > 10 µM

Question: And the IC50 (SUNE1)?
Answer: > 10 µM

Question: How did the IC50 (HONE1 cell line) turn out when `C/C=C(\C)C(=O)O[C@H]1C[C@@](C)(O)[C@@H]2CC=C(C)[C@@H]2[C@H]2OC(=O)[C@H](C)[C@@H]21` was run?
Answer: > 10 µM

Question: What about the IC50 (CNE-2) of the same compound?
Answer: > 10 µM

Question: What about the IC50 (CNE) of the same compound?
Answer: > 10 µM

Question: And the IC50 (HT-29)?
Answer: > 10 µM

Question: What about the IC50 (SUNE1) of the same compound?
Answer: > 10 µM

Question: Which results are given for `C=C1C(=O)O[C@@H]2[C@H]3C(C)=CC[C@H]3[C@](C)(O)C[C@H](OC(=O)/C(C)=C\C)[C@@H]12`?
Answer: IC50 (HONE1 cell line): 7.6 µM; IC50 (CNE-2): 7.4 µM; IC50 (CNE): 7.3 µM; IC50 (HT-29): > 10 µM; IC50 (SUNE1): 5.6 µM

Question: With `C=C1C(=O)O[C@@H]2[C@H]3C(C)=CC[C@H]3[C@](C)(O)C[C@H](OC(=O)/C(C)=C/C)[C@@H]12` as the compound, how does the IC50 (HONE1 cell line) read?
Answer: 6.5 µM

Question: What about the IC50 (CNE-2) of the same compound?
Answer: > 10 µM

Question: And the IC50 (CNE)?
Answer: 7.9 µM

Question: What about the IC50 (HT-29) of the same compound?
Answer: > 10 µM

Question: And the IC50 (SUNE1)?
Answer: 3 µM

Question: How did the IC50 (HONE1 cell line) turn out when `CC1=CC[C@@H]2[C@H]1[C@H]1OC(=O)[C@@H](C)[C@@H]1[C@H](O)C[C@@]2(C)O` was run?
Answer: > 10 µM

Question: And the IC50 (CNE-2)?
Answer: > 10 µM

Question: What about the IC50 (CNE) of the same compound?
Answer: > 10 µM

Question: What about the IC50 (HT-29) of the same compound?
Answer: > 10 µM

Question: What about the IC50 (SUNE1) of the same compound?
Answer: > 10 µM

Question: With `C=C1C(=O)O[C@H]2[C@H]1[C@@H](OC(=O)/C(C)=C/C)C[C@@](C)(O)[C@]13C=C[C@](C)([C@H]21)[C@]1(C3)C(=O)O[C@@H]2[C@H]3C(C)=CC[C@H]3[C@](C)(O)C[C@H](O)[C@H]21` as the compound, how does the IC50 (HONE1 cell line) read?
Answer: 7.5 µM

Question: And the IC50 (CNE-2)?
Answer: > 10 µM

Question: And the IC50 (CNE)?
Answer: > 10 µM

Question: What about the IC50 (HT-29) of the same compound?
Answer: > 10 µM

Question: And the IC50 (SUNE1)?
Answer: > 10 µM
